Screening data from PubChem BioAssay.
NR2E3 ag-1 – agonists of human nuclear receptor NR2E3. inhibition of corepressor binding, % at 4.78 µM. GST-NR2E3/biotin-RetCOR TR-FRET, 1536-well. Q9Y5X4. actives 0.12% (n = 320,000);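 active means percent inhibition above the cutoff of mean plus 3 SD of all tested compounds, set per screening campaign, cut at about 20% in these data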;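 further: 0% = DMSO wells and 100% = biotin wells as full block of FRET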
Target sequence (Q9Y5X4 whole entry, looked up): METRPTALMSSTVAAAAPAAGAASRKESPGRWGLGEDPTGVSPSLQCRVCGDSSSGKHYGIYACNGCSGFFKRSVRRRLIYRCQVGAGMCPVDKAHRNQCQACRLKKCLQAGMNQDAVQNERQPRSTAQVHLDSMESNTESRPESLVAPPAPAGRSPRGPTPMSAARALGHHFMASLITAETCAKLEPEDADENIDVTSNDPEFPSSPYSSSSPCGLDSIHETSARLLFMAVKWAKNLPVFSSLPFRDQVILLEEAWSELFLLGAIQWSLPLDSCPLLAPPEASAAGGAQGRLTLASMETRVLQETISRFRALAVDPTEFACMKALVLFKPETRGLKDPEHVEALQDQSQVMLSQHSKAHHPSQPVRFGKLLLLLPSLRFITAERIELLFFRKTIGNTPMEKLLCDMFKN
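System: GST-tagged NR2E3 plus biotinylated RetCOR corepressor; Amount: 1.35 nM GST-tagged NR2E3 final; Dosing: single nominal compound dose of 4.8 µM; Schedule: 5 h incubation at 4 °C; Technique: TR-FRET with europium anti-GST and streptavidin-D2, 340 nm excitation; Controls: biotin wells as high control, 0.6% DMSO wells as low control.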
NR2E3 ag-2 – human photoreceptor-specific nuclear receptor agonism. CHO-S Gal4-NCOR/VP16-NR2E3 two-hybrid, luciferase. inhibition of corepressor binding, % at 3.98 µM. actives 0.35% (n = 360,000). AID 602229;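 active means inhibition above the mean of all tested compounds plus 3 SD, cut at about 70% in these data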;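 further: 0% = DMSO with NR2E3 transfected cells and 100% = cells lacking NR2E3 construct; higher means lower luciferase signal from less NR2E3 corepressor binding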
PP5 inh – blocks human protein phosphatase 5 activity | P53041 | purified PP5c, OMFP substrate fluorescence | inhibition, % at 6.7 µM | actives 0.18% (n = 320,000);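 active means inhibition above the campaign's mean inhibition across all tested compounds plus 3 SD, cut at about 9.5% in these data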;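 further: 0% = DMSO only and 100% = 100 µM cantharidin control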
PP1 inh – PP1-alpha (human) inhibition in PP5 counter-screen. P62136. purified PP1alpha, OMFP fluorescence. inhibition, % at 6.7 µM. actives 0.9% (n = 320,000). AID 2235;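 active means inhibition above the mean inhibition of all tested compounds plus 3 SD, computed separately for each screening campaign, cut at about 15% in these data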
NR2E3 ag confirm – confirmation of human NR2E3 agonists; inhibition, % at 3.98 µM; shares compounds with NR2E3 ag-2; actives 51% (n = 2,300); CHO-S mammalian two-hybrid NR2E3-NCOR, luciferase luminescence; AID 624378;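 active means average inhibition above a cutoff equal to the mean inhibition of all tested compounds plus one SD, cut at about 70% in these data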;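 further: 0% = DMSO in NR2E3 cells and 100% = DMSO in cells lacking NR2E3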
VP16 counter – GAL4-VP16 reporter inhibition in NR2E3 agonist counterscreen; shares compounds with NR2E3 ag-2; CHO-S GAL4-VP16 luciferase reporter, luminescence; actives 29% (n = 2,300); inhibition, % at 3.98 µM; AID 624379;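 active means mean inhibition above a cutoff equal to the average over all tested compounds plus one standard deviation, cut at about 70% in these data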;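 further: luciferase from a UAS reporter driven by GAL4-VP16 transactivation; 0% = DMSO with VP16-transfected cells and 100% = DMSO with cells lacking VP16; higher means less reporter light so more repression of VP16 activity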
Numbers without * were called inactive; . = no result shown. This is a sample that favours compounds with a hit; in the whole collection about 1.3% have one here.

SMILES	NR2E3 ag-1	NR2E3 ag-2	PP5 inh	PP1 inh	NR2E3 ag confirm	VP16 counter
CSc1ccc(S(=O)(=O)Nc2ccc(N3CCOCC3)c(Cl)c2)cc1	-2	69	3	0	45	63
Cc1cc(C(=O)OCC(=O)c2ccc(Br)s2)c(C)o1	10	.	2	-2	.	.
Cc1nnc(NC(=O)c2c(-c3ccccc3Cl)noc2C)s1	2	-14	3	-2	.	.
CN(c1ccccc1)S(=O)(=O)c1cccc(NC(=O)c2ccncc2)c1	-3	53	3	0	38	45
Cc1ccc(Nc2nc(NCc3ccccc3)nc3ccsc23)c(C)c1	.	57	.	.	42	50
O=C(Nc1ccc([N+](=O)[O-])cc1Cl)c1cc(Cl)ccc1O	2	-110	2	2	.	.
CCCOC(=O)c1ccc(Oc2cn[nH]c2-c2ccc(O)cc2O)cc1	2	58	3	3	4	34
O=C(Cn1[nH]c(=O)c2ccccc2c1=O)NCCN1C(=O)S/C(=C\c2ccccc2)C1=O	.	-10	.	.	.	.
CCCCN1C(=O)C(CC(=O)NCC2CCCCC2)CC(C(=O)N2CCOCC2)=C1C (centres undefined)	.	-4	.	.	.	.
COCC(=O)Oc1cc(-c2ccc(C)cc2C)c(OC(=O)COC)c(-c2ccc(C)cc2C)c1	.	69	.	.	24	8
COc1ccc(CCC(=O)Nc2cccc(S(=O)(=O)N3CCCCCC3)c2)cc1OC	2	-15	2	1	.	.
Cn1nc(C(C)(C)C)cc1C(=O)NCc1ccc2c(c1)OCO2	-4	105*	2	-1	95*	79*
COc1ccccc1N1CCN(C(=O)C2CCCN(S(=O)(=O)c3ccc4c(c3)oc(=O)n4C)C2)CC1 (centres undefined)	1	85*	4	0	66	50
CC(C)(C)c1ccc(-c2noc(CCC(=O)NCc3ccco3)n2)cc1	4	77*	3	0	74*	79*
CC1C(=O)N(Cc2cn(CCC3OCCCO3)nn2)CCS(=O)(=O)N1Cc1ccc(-c2ccc(F)cc2)cc1 (centres undefined)	.	2	.	.	.	.
S=c1[nH]nc(CSCCOc2ccc(Cl)cc2Cl)o1	-3	-39	-4	1	.	.
COc1ccc(CN(C)CCCn2cnc3c(OC)ncnc32)cc1OC	.	9	.	.	.	.
CCOc1ccc(-c2nc(CSCC(=O)NCCCN3CCCC3=O)c(C)o2)cc1	0	60	4	-3	64	36
COc1ccc(Cl)cc1NC(=O)CN(C)C(=O)c1ccc(N2CCCCCC2)c([N+](=O)[O-])c1	6	70	2	1	42	39
CCn1c(-c2ccccc2)c(C(=O)CCl)c2ccccc21	-5	20	0	-3	.	.
CCN1/C(=C/c2ccc3cc(C)ccc3[n+]2CC)Sc2ccccc21	-25	91*	1	8	99*	89*
Cc1cc(Cl)ccc1OC(C)C(=O)Nc1ccc(S(=O)(=O)N2CCOCC2)cc1 (centres undefined)	1	5	5	-1	.	.
Brc1ccc(-c2nnc3c4ccccc4nc(N4CCOCC4)n23)cc1	0	80*	0	-3	15	-21
COc1ccccc1NC(=S)NNC(=O)c1ccc(Cl)cc1Cl	3	53	3	-2	-131	-115
O=C(NCc1ccccc1)c1cccc(NC(=O)C2CCCC2)c1	.	-27	.	.	.	.
SMILES	NR2E3 ag-1	NR2E3 ag-2	PP5 inh	PP1 inh	NR2E3 ag confirm	VP16 counter
CCCCOc1ccc(S(=O)(=O)Nc2ccc(NC(C)=O)cc2)cc1	-1	70*	1	-2	27	47
Cc1onc(-c2ccccc2)c1C(=O)Nc1ncc([N+](=O)[O-])s1	-1	101*	0	2	99*	81*
Cc1ccc(C(C)C)c(OCC(=O)NCC(c2cccs2)N2CCOCC2)c1 (centres undefined)	2	18	3	0	.	.
COc1ccc2cc3c(N)nn(C(=O)c4ccccc4Cl)c3nc2c1	6	-61	3	-19	.	.
O=C1CCC(C(=O)OCC(=O)c2ccccc2)N1 (centres undefined)	3	-22	1	-1	.	.
O=S1(=O)N[C@H](Cc2ccccc2)COc2cccc(N3CCC[C@@H]3CO)c21	.	-23	.	.	.	.
COc1ccc(S(=O)(=O)N2CCCCC2c2cc(C(=O)N3CCOCC3)no2)cc1 (centres undefined)	.	32	.	.	.	.
OC[C@@H]1[C@@H](c2ccc(F)cc2)C(c2cccc(Cl)c2)=NN1c1ccccc1	.	-26	.	.	.	.
O=C(CC[C@H]1O[C@@H](n2ccc(=O)[nH]c2=O)[C@H](O)[C@@H]1O)N[C@H](Cc1ccccc1)C(=O)NCC1CCCO1 (some centres undefined)	.	9	.	.	.	.
CC1CCCC(C)N1C(=O)COC(=O)CNS(=O)(=O)c1ccc2ccccc2c1 (centres undefined)	.	-6	.	.	.	.
Cc1ccc(S(=O)(=O)N2[C@@H](c3ccc(Br)cc3)C(C(=O)O)=CC[C@H]2c2ccc3c(c2)OCO3)cc1	.	-22	.	.	.	.
CC(=O)Oc1ccc(OC(C)=O)c2c1CC1(C)OC1(C)C2 (centres undefined)	.	15	.	.	.	.
COc1cccc2c1C(=O)c1c(O)c3c(c(O)c1C2=O)CC(O)(C(=O)CO)CC3OC1CC(N(C)C)C(O)C(C)O1 (centres undefined)	.	101*	.	.	99*	94*
CN(CC(=O)NCc1ccc(F)cc1)CC(=O)Nc1ccc(Cl)c(C(F)(F)F)c1	1	94*	1	-12	53	49
COc1cccc2sc(Nc3nnc(-c4ccccc4Cl)o3)nc12	5	18	3	6	.	.
COc1ccccc1N=NNc1ccc(S(=O)(=O)NC(C)=O)cc1	.	-7	.	.	.	.
Cc1[nH]oc(=O)c1N=Nc1ccccc1	-3	75*	0	2	-12	-13
CCSc1nsc(NC(=O)Nc2cccc(F)c2)n1	3	93*	-1	14	99*	84*
Cc1cccc(CSC(Nc2ccc(F)cc2)=C(C#N)C#N)c1	0	97*	4	4	98*	93*
CCCOc1ccc(CSc2nc3ccccc3[nH]2)cc1	5	74*	5	2	74*	44
COc1ccc(/C=N/n2c(-c3ccc(C)cc3)n[nH]c2=S)cc1OC	-2	-33	2	-6	.	.
CN(CC(=O)Nc1ccc(Cl)c(C(F)(F)F)c1)C(=O)c1ccc(N2CCOCC2)c([N+](=O)[O-])c1	-1	63	4	0	63	59
CCCCN1C(=O)C(CC(=O)NCCc2ccccn2)CC(C(=O)N2CCCCCC2)=C1C (centres undefined)	.	2	.	.	.	.
Cn1c(COc2ccccc2O)[n+](C)c2ccccc21	0	4	-1	-3	.	.
COc1ccc(/C=C/C(=O)NC(=S)NNC(=O)c2ccco2)cc1	0	-133	2	8	.	.
Cc1c(C(=O)NC2CCOC2)oc2c(F)cccc12 (centres undefined)	-1	-96	3	-3	.	.
COc1cccc(CNc2nc(NCc3ccccc3)nc3ccsc23)c1	.	60	.	.	51	53
O=C(c1ccco1)N1CCN(S(=O)(=O)c2ccc(Oc3ccccc3)cc2)CC1	1	49	1	0	48	66
